We go through three compounds from ChEMBL document CHEMBL3414449, “DUPA conjugation of a cytotoxic indenoisoquinoline topoisomerase I inhibitor for selective prostate cancer cell targeting” (J Med Chem, 2015).

In data set [1] the test system is CWR22R. Kind of data set: Cytotoxicity against human 22Rv1 cells after 2 hrs by [3H]thymidine incorporation assay. Format: functional, cell-based. The essentials:
(§1)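 22RV1 cells seeded at 50 000/well and grown to monolayer over 24–48 h. Drug pulse in fresh medium at 37 °C for 2 h or 24 h, then washed and chased 66 h. Labelled with 3H-thymidine (1 mCi/mL) for 4 h, TCA-precipitated, NaOH-solubilized and scintillation counted. IC50 from % incorporation vs log concentration.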
On the technique in general: Dividing cells build labelled thymidine or BrdU into new DNA.

In data set [2] the test system is CWR22R. Kind of data set: Antitumor activity against human 22Rv1 cells xenografted in nu/nu mouse assessed as regression of tumor growth at 2 umol/kg, ip administered as single dose on alternative days, 3 days/week for 3 weeks. Type of data set: functional, organism-based. The essentials: (§2)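 Male nu/nu mice, 5–6 weeks old, given 2 × 10^6 22RV1 cells in 20% HC Matrigel in the right shoulder. Dosing began at tumor ~100 mm3, 5 mice/group, ip in sterile saline (100 μL). Tumors measured by caliper every 2–3 days, volume = 0.5 × L × W2. Body weight recorded at each dosing. Live mice counted per dose. Untreated controls got saline.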
A general note: In xenograft studies the graft and the host belong to different species.

The subject of data set [3] is Mus musculus. Kind of data set: Toxicity in human 22Rv1 cells xenografted nu/nu mouse at 2 umol/kg, ip administered as single dose on alternative days, 3 days/week for 3 weeks. Format: organism-based, CWR22R. As to conditions: in vivo. The essentials: as §2
The test system of data set [4] is Mus musculus. As to the kind of experiment: Toxicity in human 22Rv1 cells xenografted nu/nu mouse assessed as induction of mouse death at 2 umol/kg, ip administered as single dose on alternative days, 3 days/week for 3 weeks. Type of data set: organism-based, CWR22R. To be noted: in vivo. The essentials: as §2
For data set [5], the system named is Mus musculus. Kind of data set: Toxicity in human 22Rv1 cells xenografted nu/nu mouse assessed as effect on body weight at 2 umol/kg, ip administered as single dose on alternative days, 3 days/week for 3 weeks. Format: organism-based, CWR22R. To be noted: in vivo. The essentials:
as §2

The test system of data set [6] is CWR22R. Kind of data set: Cytotoxicity against human 22Rv1 cells after 24 hrs by [3H]thymidine incorporation assay. Format: functional, cell-based. The essentials:
as §1

The test system of data set [7] is CWR22R. Kind of data set: Antitumor activity against human 22Rv1 cells xenografted in nu/nu mouse assessed as regression of tumor growth at 2 umol/kg, ip administered as single dose on alternative days, 3 days/week for 3 weeks co-administered with 100 fold excess dose of DUPA-Aoc-Phe-Phe-Dap-Asp-Cys reagent. Format: functional, organism-based. The essentials:
as §2

Data set [8] deals with CWR22R. As to the kind of experiment: Antitumor activity against human 22Rv1 cells xenografted in nu/nu mouse assessed as reduction in tumor mass at 2 umol/kg, ip administered as single dose on alternative days, 3 days/week for 3 weeks by hematoxylin and eosin staining. Format: functional, organism-based.
The target in data set [9] is Glutamate carboxypeptidase 2 (Homo sapiens, UniProt Q04609). As to the kind of experiment: Inhibition of PSMA (unknown origin).

For orientation: IC50 means the midpoint of a concentration-inhibition curve.

The source made the active and inactive calls. The calls are words filed in the database; no cut-off is given here.

Glutamate carboxypeptidase 2, sequence (Q04609 whole entry): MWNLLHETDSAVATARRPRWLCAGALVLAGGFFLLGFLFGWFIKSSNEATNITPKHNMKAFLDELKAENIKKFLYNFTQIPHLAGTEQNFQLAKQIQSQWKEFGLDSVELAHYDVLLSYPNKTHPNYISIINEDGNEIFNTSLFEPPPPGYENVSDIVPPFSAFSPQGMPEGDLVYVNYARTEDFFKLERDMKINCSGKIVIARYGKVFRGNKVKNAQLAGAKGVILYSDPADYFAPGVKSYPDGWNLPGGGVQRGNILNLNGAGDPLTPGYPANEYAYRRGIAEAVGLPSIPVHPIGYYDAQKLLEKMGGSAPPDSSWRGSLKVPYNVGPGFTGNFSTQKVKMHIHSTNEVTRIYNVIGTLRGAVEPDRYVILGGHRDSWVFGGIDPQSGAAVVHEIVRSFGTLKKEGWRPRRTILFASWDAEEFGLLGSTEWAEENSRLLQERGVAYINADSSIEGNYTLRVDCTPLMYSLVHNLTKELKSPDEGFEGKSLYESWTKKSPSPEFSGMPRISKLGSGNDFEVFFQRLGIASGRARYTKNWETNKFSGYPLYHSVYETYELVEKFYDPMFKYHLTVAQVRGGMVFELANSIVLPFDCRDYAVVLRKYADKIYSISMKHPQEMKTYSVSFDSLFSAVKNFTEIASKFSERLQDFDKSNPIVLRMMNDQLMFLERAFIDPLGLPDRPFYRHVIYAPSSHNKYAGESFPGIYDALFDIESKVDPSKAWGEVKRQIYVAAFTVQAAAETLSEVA

Regarding `COc1cc2c(cc1O)C(=O)c1c-2n(CCCN2CCOCC2)c(=O)c2cc(OC)c(OC)cc12`, the IC50 in the data set on CWR22R [1] (Homo sapiens, 22Rv1, read-out: IC50) is 2 nM. Further, the outcome in the data set on CWR22R [2] was Active. The Activity entry is “Toxic” with Mus musculus [3], “Toxic” in the data set with Mus musculus [4] and “Non-toxic” in the data set on Mus musculus [5].
In the case of `COc1cc2c3c(n(CCCN4CCOCC4)c(=O)c2cc1OC)-c1cc(OC)c(OC(=O)OCCSSC[C@H](NC(=O)[C@H](CC(=O)O)NC(=O)[C@@H](N)CNC(=O)[C@H](Cc2ccccc2)NC(=O)[C@H](Cc2ccccc2)NC(=O)CCCCCCCNC(=O)CC[C@H](NC(=O)N[C@@H](CCC(=O)O)C(=O)O)C(=O)O)C(=O)O)cc1C3=O`, the IC50 result was “Not Active” in the data set with CWR22R [1] (cwr22r) and 11.4 nM with CWR22R [6]. Further, the outcome with CWR22R [2] and in the data set on CWR22R [8] was Active. In addition, the result with CWR22R [7] was inactive. The Activity entry with Mus musculus [3], with Mus musculus [4] and with Mus musculus [5] was “Non-toxic” each time.
In [9], `O=C(O)CC[C@H](NC(=O)N[C@@H](CCC(=O)O)C(=O)O)C(=O)O` gave an IC50 of 47 nM.
